# Data from ChEMBL document CHEMBL1671645, “Pharmacokinetics and absorption of posaconazole oral suspension under various gastric conditions in healthy volunteers” (Antimicrob Agents Chemother, 2009).
# How the values were obtained:
# [1] = test system: Homo sapiens; assay: Toxicity in healthy human assessed as adverse events at 200 mg QID, po administered as suspension for 7 days coadministered with nutritional supplement; assay type: organism-based; conditions: in vivo, 168 h
# Procedure, shortened: (§1)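 Healthy volunteers monitored for adverse events, vital signs, clinical laboratory values and 12-lead ECG. Adverse events tabulated by body system or organ class and severity and summarized by treatment across the crossover regimens.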
# [2] = test system: Homo sapiens; assay: Toxicity in healthy human assessed as asthenia at 200 mg QID, po administered as suspension for 7 days; assay type: organism-based; conditions: in vivo, 168 h; procedure, shortened: as §1
# [3] = Apparent total body clearance in fasted healthy human at 400 mg administered as single dose suspension coadministered with proton pump inhibitor; assay type: ADME, organism-based; conditions: in vivo
# Procedure, shortened: (§2)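 This was a four-way crossover in 12 healthy subjects with 7–10 day washouts. Each took one fasting 400 mg oral suspension dose, with 12 oz ginger ale and/or esomeprazole 40 mg once each morning on days −2 to 1, with dosing on day 1. Plasma was sampled 0–168 h and measured by LC-MS/MS (LLOQ 5.00 ng/ml). Analysis was noncompartmental, with CL/F = dose/AUC_I and V/F = (CL/F)/K.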
# [4] = test system: Homo sapiens; assay: Toxicity in healthy human assessed as dizziness at 400 mg BID, po administered as suspension for 7 days coadministered with nutritional supplement; assay type: organism-based; conditions: in vivo, 168 h
# Procedure, shortened: (§3)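 Healthy volunteers (n = 12) took oral posaconazole suspension (40 mg/ml) for 7 days in a four-way randomized crossover with a 14- to 21-day washout. Subjects stayed fasted throughout, with nonfat snacks up to 800 cal/day allowed. Where given, Boost was taken with each dose. Safety covered adverse events, vital signs, clinical labs and 12-lead ECG, with AEs tabulated by body system and severity per treatment.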
# [5] = Apparent total body clearance in healthy human at 400 mg administered as single dose suspension coadministered with nutritional supplement and 4 mg loperamide as two 2 mg tablets; assay type: ADME, organism-based; conditions: in vivo, po
# Procedure, shortened: (§4)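 A three-way crossover in 13 healthy subjects gave one 400 mg oral suspension dose with a nutritional supplement, either alone, with metoclopramide 10 mg orally three times daily on the day before and the day of dosing, or with a single 4 mg dose of loperamide. Plasma was taken 0–168 h for LC-MS/MS. Analysis was noncompartmental.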
# [6] = test system: Homo sapiens; assay: Apparent total body clearance in healthy human at 400 mg BID, po administered as suspension for 7 days coadministered with nutritional supplement; assay type: ADME, organism-based; conditions: in vivo, 168 h
# Procedure, shortened: (§5)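 Twelve healthy subjects took oral suspension for 7 days as 400 mg BID or 200 mg QID, either fasting or with a Boost-type nutritional supplement, in a crossover with 14–21 day washouts. Nonfat snacks of 800 cal/day or less were allowed. Plasma was sampled 0–168 h after the day-7 morning dose only and analysed by LC-MS/MS. AUC is AUC_τ, normalized to dose.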
# [7] = AUC in fasted healthy human at 400 mg administered as single dose suspension; assay type: ADME, organism-based; conditions: plasma
# [8] = Apparent total body clearance in fasted healthy human at 400 mg administered as single dose suspension coadministered with acidic carbonated beverage and proton pump inhibitor; assay type: ADME, organism-based; conditions: in vivo; procedure, shortened: as §2
# [9] = Apparent total body clearance in healthy human at 400 mg administered as single dose suspension coadministered with nutritional supplement and 10 mg metoclopramide; assay type: ADME, organism-based; conditions: in vivo, po; procedure, shortened: as §4
# [10] = test system: Homo sapiens; assay: Toxicity in healthy human assessed as dizziness at 400 mg BID, po administered as suspension for 7 days; assay type: organism-based; conditions: in vivo, 168 h; procedure, shortened: as §3
# [11] = test system: Homo sapiens; assay: Toxicity in healthy human assessed as headache at 200 mg QID, po administered as suspension for 7 days coadministered with nutritional supplement; assay type: organism-based; conditions: in vivo, 168 h; procedure, shortened: as §3
# [12] = Cmax in healthy human plasma at 400 mg BID, po administered as suspension for 7 days coadministered with nutritional supplement; assay type: ADME, organism-based; design: dose 400 mg, route oral; procedure, shortened: as §5
# [13] = test system: Homo sapiens; assay: Toxicity in healthy human assessed as dizziness at 400 mg administered as single dose suspension coadministered with nutritional supplement and 4 mg loperamide as two 2 mg tablets; assay type: organism-based; conditions: in vivo
# Procedure, shortened: (§6)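 Three-way randomized crossover in 13 healthy volunteers with a 7- to 10-day washout. Each period was one 400-mg oral posaconazole suspension dose with a nutritional supplement. Metoclopramide 10 mg was given orally three times daily on the day before and the day of dosing; loperamide was a single 4 mg. Safety was assessed from adverse events, tabulated by body system and severity per treatment.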
# [14] = test system: Homo sapiens; assay: Toxicity in healthy human assessed as fatigue at 400 mg administered as single dose suspension coadministered with nutritional supplement and 4 mg loperamide as two 2 mg tablets; assay type: organism-based; conditions: in vivo; procedure, shortened: as §6
# [15] = test system: Homo sapiens; assay: Toxicity in healthy human assessed as asthenia at 400 mg BID, po administered as suspension for 7 days coadministered with nutritional supplement; assay type: organism-based; conditions: in vivo, 168 h; procedure, shortened: as §1
# [16] = test system: Homo sapiens; assay: AUC in healthy human at 400 mg BID, po administered as suspension for 7 days coadministered with nutritional supplement; assay type: ADME, organism-based, Plasma; conditions: in vivo, 168 h; procedure, shortened: as §5
# [17] = Tmax in healthy human at 400 mg administered as single dose suspension coadministered with nutritional supplement and 10 mg metoclopramide; assay type: ADME, organism-based; conditions: in vivo
# Procedure, shortened: (§7)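 Single oral suspension dose with nutritional supplement, alone or with metoclopramide 10 mg orally three times daily on the day before and the day of dosing; three-way crossover, 7–10-day washout. EDTA plasma predose to 168 h, LC-MS/MS (LLOQ 5.00 ng/ml). t1/2 = ln(2)/K from terminal slope; Tmax median.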
# [18] = Tmax in fasted healthy human at 400 mg administered as single dose suspension 5 mins before consumption of high fat meal; assay type: ADME, organism-based; conditions: in vivo
# Procedure, shortened: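 Single oral suspension dose in healthy volunteers while fasting, 5 min before, midway through (about 10 min into a 20-min meal), or 20 min after a high-fat meal (approx 50 g fat); four-way crossover, 7–10-day washout. Plasma 0–168 h by LC-MS/MS (LLOQ 5.00 ng/ml). t1/2 = ln(2)/K; Tmax median.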
# [19] = Apparent volume of distribution in fasted healthy human at 400 mg administered as single dose suspension after consumption of high fat meal; assay type: ADME, organism-based; conditions: in vivo, read-out: Vc/F
# Procedure, shortened: (§8)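 In a crossover of 12 healthy subjects, each took a single 400 mg oral suspension dose 5 min before, midway through (about 10 min into a 20-min meal), or 20 min after a high-fat meal of about 50 g fat. Plasma was drawn 0–168 h and measured by LC-MS/MS. Parameters are noncompartmental, with AUC to the last measurable time.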
# [20] = Apparent volume of distribution in fasted healthy human at 400 mg administered as single dose suspension coadministered with acidic carbonated beverage and proton pump inhibitor; assay type: ADME, organism-based; conditions: in vivo, read-out: Vc/F; procedure, shortened: as §2
# [21] = Tmax in fasted healthy human at 200 mg QID, po administered as suspension for 7 days; assay type: ADME, organism-based; conditions: in vivo
# Procedure, shortened: (§9)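 Healthy volunteers given oral suspension (40 mg/ml) for 7 days, fasted or with nutritional supplement (Boost); four-way crossover, 14–21-day washout, nonfat snacks ≤800 cal/day allowed. On day 7 only the morning dose was given; plasma sampled predose to 168 h after it. LC-MS/MS (LLOQ 5.00 ng/ml). t1/2 = ln(2)/K from log-linear terminal slope; Tmax as median.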
# [22] = Cmax in fasted healthy human plasma at 400 mg administered as single dose suspension after 20 mins after consumption of high fat meal; assay type: ADME, organism-based; design: dose 400 mg; procedure, shortened: as §8
# [23] = Apparent total body clearance in fasted healthy human at 400 mg administered as single dose suspension after 20 mins after consumption of high fat meal; assay type: ADME, organism-based; conditions: in vivo; procedure, shortened: as §8
# [24] = Half life in healthy human at 400 mg administered as single dose suspension coadministered with nutritional supplement and 10 mg metoclopramide; assay type: ADME, organism-based; conditions: in vivo; procedure, shortened: as §7
# [25] = Tmax in healthy human at 400 mg BID, po administered as suspension for 7 days coadministered with nutritional supplement; assay type: ADME, organism-based; conditions: in vivo; procedure, shortened: as §9
smiles,measurement,setting,value
CC[C@@H]([C@H](C)O)n1ncn(-c2ccc(N3CCN(c4ccc(OC[C@@H]5CO[C@@](Cn6cncn6)(c6ccc(F)cc6F)C5)cc4)CC3)cc2)c1=O [POSACONAZOLE],Activity,[1],75%
same,Activity,[2],25%
same,CL/F,[3],1930 mL/min
same,Activity,[4],33%
same,CL/F,[5],743 mL/min
same,CL/F,[6],33.9 L/h
same,AUC,[7],5600 ng·h/mL
same,CL/F,[8],1620 mL/min
same,CL/F,[9],993 mL/min
same,Activity,[10],33%
same,Activity,[11],25%
same,Cmax,[12],1590 ng/mL
same,Activity,[13],15%
same,Activity,[14],15%
same,Activity,[15],25%
same,AUC,[16],80600 ng·h/mL
same,Tmax,[17],5 h
same,Tmax,[18],7 h
same,Vd/F,[19],757 L
same,Vd/F,[20],3920 L
same,Tmax,[21],4 h
same,Cmax,[22],544 ng/mL
same,CL/F,[23],395 mL/min
same,half-life,[24],27.7 h
same,Tmax,[25],6 h
